In publication PMC3901018 (Chemical communications (Cambridge, England), 2014):

Assays:
[1] = test system: ALT (transformed WI38 lung fibroblast cells); test: 96 hr SRB assay, ALT; type: cell-based; details: Homo sapiens, WI-38, 96 h, read-out: IC50, ALT
[2] = test system: Panc1 (pancreatic cancer); test: 96 hr SRB assay, Panc1; type: cell-based; details: Homo sapiens, PANC-1, 96 h, read-out: IC50, Panc1
[3] = test system: AR (androgen receptor promoter) G4; test: FRET G4 stabilisation; type: binding; details: ΔTm at 1 µM; triplicate, Esd ± 0.5 °C
[4] = test system: 786-O (renal cancer); test: 96 hr SRB assay, 786-O; type: cell-based; details: Homo sapiens, 786-0, 96 h, read-out: IC50, 786-O
[5] = test system: c-KIT2 G4; test: FRET G4 stabilisation; type: binding; details: ΔTm at 1 µM; triplicate, Esd ± 0.5 °C
How it was run: (§1)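 96-well FRET melting assay using dual-labelled oligonucleotides: human telomeric 21-mer F21T and c-KIT2 G4s, plus T-loop duplex DNA. Test compound at 1 µM. Tm shift obtained by curve fitting to the melting data, from triplicate measurements, Esd ± 0.5 °C. n/a marks unsuccessful curve fitting.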

[6] = test system: A549 (lung cancer); test: 96 hr SRB assay, A549; type: cell-based; details: Homo sapiens, A549, 96 h, read-out: IC50, A549
[7] = test system: Mia-PaCa2 (pancreatic cancer); test: 96 hr SRB assay, Mia-PaCa2; type: cell-based; details: Homo sapiens, MIA PaCa-2, 96 h, read-out: IC50, Mia-PaCa2
[8] = test system: F21T (human telomeric 21-mer) G4; test: FRET G4 stabilisation; type: binding; details: ΔTm at 1 µM; triplicate, Esd ± 0.5 °C
How it was run: as §1

[9] = test system: RCC4 (renal cancer); test: 96 hr SRB assay, RCC4; type: cell-based; details: Homo sapiens, RCC4, 96 h, read-out: IC50, RCC4
[10] = test system: WI38 (non-transformed lung fibroblast cells); test: 96 hr SRB assay, WI38; type: cell-based; details: Homo sapiens, WI-38, 96 h, read-out: IC50, WI38
[11] = test system: duplex DNA sequence (T-loop); test: FRET melting assay, duplex DNA control; type: binding; details: ΔTm at 1 µM, Esd ± 0.5 °C
How it was run: as §1

[12] = test system: MCF7 (breast cancer); test: 96 hr SRB assay, MCF7; type: cell-based; details: Homo sapiens, MCF7, 96 h, read-out: IC50, MCF7
[13] = test system: HSP90B promoter G4; test: FRET G4 stabilisation; type: binding; details: ΔTm at 1 µM; triplicate, Esd ± 0.5 °C
[14] = test system: F21T G4 versus calf thymus duplex DNA; test: Calf thymus DNA; type: binding, human; details: 1 µM compound, calf thymus DNA competitor
How it was run: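 Competition version of the FRET melting assay. Dual-labelled F21T G4 is challenged with unlabelled calf thymus duplex DNA added at high duplex:G4 ratios. Test compound at 1 µM. Read-out is % retention of the F21T Tm shift.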

[15] = test system: HSP90A promoter G4; test: FRET G4 stabilisation; type: binding; details: ΔTm at 1 µM; triplicate, Esd ± 0.5 °C

CN1CCN(CCCNc2cc3c4c(c(NCCCN5CCN(C)CC5)cc5c4c2C(=O)N(CCCN2CCOCC2)C5=O)C(=O)N(CCCN2CCOCC2)C3=O)CC1 [Compound 8, 4,9-bis((3-(4-methyl-piperazin-1-yl)propyl)amino)-2,7-bis(3-morpholinopropyl) benzo-[lmn] [3,8] phenanthroline-1,3,6,8(2H,7H)-tetraone]
IC50 [1]: 63 nM | IC50 [2]: 3 nM | FRET G4 stabilization ΔTm, AR [3]: 15.9 °C | IC50 [4]: 320 nM | FRET G4 stabilization ΔTm, c-KIT2 [5]: 22.0 °C | IC50 [6]: 19 nM | IC50 [7]: 11 nM | FRET G4 stabilization ΔTm, F21T [8]: 26.6 °C | IC50 [9]: 560 nM | IC50 [10]: 230 nM | FRET ΔTm, T-loop duplex [11]: 4.9 °C | IC50 [12]: 70 nM | FRET G4 stabilization ΔTm, HSP-90B [13]: 28.6 °C | % retention of the F21T ΔTm, G4:CT 1:1 ([14]; G4:CT 1:1): 100% | % retention of the F21T ΔTm, G4:CT 1:10 ([14]; G4:CT 1:10): 100% | % retention of the F21T ΔTm, G4:CT 1:300 ([14]; G4:CT 1:300): 27.2% | FRET G4 stabilization ΔTm, HSP-90A [15]: 33.1 °C
